# According to publication PMC3709443 (Natural product communications, 2009):
# Read-outs that look alike come from different tables or passages of the source.
# Assays:
# [1] = test system: VERO cells (monkey kidney fibroblasts); test: Cytotoxicity to VERO cells; assay type: cell-based; details: for VERO cells IC50: Table 2, maximum dose tested 4760 ng/mL; for IC50: Primates, Vero
# [2] = test system: SK-OV-3: Human ovarycarcinoma; test: Cytotoxicity assay; assay type: cell-based; details: for SK-OV-3 IC50: 48 hours, Neutral Red
# Procedure, shortened: (§1)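 ATCC-sourced cells seeded at 25000 cells/well and incubated 24 h. Test compound was then added at various concentrations for a further 48 h. Viable cells were measured by a modified Neutral Red procedure. IC50 was determined from dose-response curves of percent growth inhibition. Doxorubicin was the positive control and DMSO the vehicle control.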
# [3] = test system: KB: Human epidermoid carcinoma; test: Cytotoxicity assay; assay type: cell-based; details: for KB IC50: 48 hours, Neutral Red
# Procedure, shortened: as §1
# [4] = test system: BT-549: Human ductal carcinoma; test: Cytotoxicity assay; assay type: cell-based; details: for BT-549 IC50: 48 hours, Neutral Red
# Procedure, shortened: as §1
# [5] = test system: P. falciparum W2 (chloroquine-resistant clone); test: Antimalarial parasite LDH assay, W2 strain; assay type: cell-based, Plasmodium falciparum; details: for P. falciparum W2 IC50: chloroquine-resistant clone, 72 h, pLDH readout; for IC50: Plasmodium falciparum, W2, 72 h, read-out: P. falciparum W2 IC50
# [6] = test system: SK-MEL: Human malignant melanoma; test: Cytotoxicity assay; assay type: cell-based; details: for SK-MEL IC50: 48 hours, Neutral Red
# Procedure, shortened: as §1
# [7] = test system: P. falciparum D6 (chloroquine-sensitive clone); test: Antimalarial parasite LDH assay, D6 strain; assay type: cell-based, Plasmodium falciparum; details: for P. falciparum D6 IC50: chloroquine-sensitive clone, 72 h, pLDH readout; for IC50: Plasmodium falciparum, D6, 72 h, read-out: P. falciparum D6 IC50
# [8] = test system: methicillin-resistant Staphylococcus aureus ATCC 43300 (MRS); test: Antimicrobial susceptibility assay, MRS; assay type: cell-based; details: for MRS IC50: first value of IC50/MIC
# Procedure, shortened: (§2)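 Modified CLSI broth dilution with test compound dissolved in DMSO and serially diluted in 20% DMSO/saline, in duplicate. Inoculum prepared to target CFU/mL. Plates read at 630 nm before and after incubation. IC50 from percent growth vs concentration. MIC is the lowest concentration with no detectable growth. MBC is the lowest concentration giving no growth when 5 μL from clear wells is subcultured on agar. Ciprofloxacin control.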
# [9] = test system: LLC-PK11: Pig kidney epithelial; test: Cytotoxicity assay; assay type: cell-based; details: 48 hours; Neutral Red
# Procedure, shortened: as §1
# [10] = test system: Cryptococcus neoformans ATCC 90113; test: Antimicrobial susceptibility assay, C. neoformans; assay type: cell-based; details: for C. neoformans IC50: first value of IC50/MIC, 50% inhibition of growth; for C. neoformans MIC: second value of IC50/MIC, no detectable growth
# Procedure, shortened: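 Modified CLSI broth dilution. Test compound in DMSO, serially diluted in 20% DMSO/saline, duplicate wells. Inoculum in assay medium to target CFU/mL, with growth, solvent and media controls. Absorbance at 630 nm before and after incubation. IC50 from percent growth vs concentration. MIC is the lowest concentration without detectable growth. MFC comes from 5 μL of clear wells plated on agar, no growth. Amphotericin B control.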
# [11] = test system: Escherichia coli ATCC 35218; test: Antimicrobial susceptibility assay, E. coli; assay type: cell-based; details: for E. coli IC50: first value of IC50/MIC
# Procedure, shortened: as §2
# [12] = test system: Leishmania donovani promastigotes; test: Antileishmanial assay; assay type: cell-based; details: for L. donovani IC50 / L. donovani IC90: promastigotes, 26°C, 72 hours; for IC50 / IC90: Leishmania donovani, 72 h; for IC50: read-out: L. donovani IC50; for IC90: read-out: L. donovani IC90
# Procedure, shortened: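 L. donovani promastigote culture at 2×10^6 cells/mL exposed to diluted test compound in 96-well format. Incubation 26°C, 72 h. Growth read by Alamar blue. IC50 computed from the growth-inhibition curve. Pentamidine and amphotericin B served as reference agents.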
# [13] = test system: Aspergillus fumigatus ATCC 90906; test: Antimicrobial susceptibility assay, A. fumigatus; assay type: cell-based; details: for A. fumigatus IC50: first value of IC50/MIC
# Procedure, shortened: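 Modified CLSI broth dilution. Test compound dissolved in DMSO, serially diluted in 20% DMSO/saline and plated in duplicate. Inoculum prepared in assay medium to target CFU/mL. Fluorescence (544ex/590em) read before and after incubation. IC50 from percent growth vs concentration. MIC is the lowest concentration with no detectable growth. MFC is taken from 5 μL of each clear well subcultured on agar. Amphotericin B control.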
# [14] = test system: Mycobacterium intracellulare ATCC 23068; test: Antimicrobial susceptibility assay, M. intracellulare; assay type: cell-based; details: for M. intracellulare IC50: first value of IC50/MIC
# Procedure, shortened: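 Modified Alamar Blue procedure within modified CLSI methods. Test compound in DMSO, serially diluted in 20% DMSO/saline, duplicate wells. Inoculum in assay medium to target CFU/mL. Fluorescence 544ex/590em read before and after incubation. IC50 from percent growth vs concentration. MIC is the lowest concentration with no detectable growth. MBC from 5 μL of clear wells subcultured on agar. Ciprofloxacin control.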
Compound,VERO cells IC50 [1],SK-OV-3 IC50 [2] [µg/mL],KB IC50 [3] [µg/mL],BT-549 IC50 [4] [µg/mL],P. falciparum W2 IC50 [5] [ng/mL],SK-MEL IC50 [6] [µg/mL],P. falciparum D6 IC50 [7] [ng/mL],MRS IC50 [8],LLC-PK11 IC50 [9] [µg/mL],C. neoformans IC50 [10] [µg/mL],C. neoformans MIC [10] [µg/mL],E. coli IC50 [11],L. donovani IC50 [12] [µg/mL],L. donovani IC90 [12] [µg/mL],A. fumigatus IC50 [13],M. intracellulare IC50 [14],further results
6-Hydroxy-5-normethylbudmunchiamine K [Compound 4],NC (NC = Not cytotoxic (up to the maximum dose tested of 4760 ng/mL)),6.2,5.4,6.0,270,5.7,120,20.0 µg/mL,6.0,6.0,10.0,-/- (- =Not Active),2.1,7,-/- (- =Not Active),20.0 µg/mL,antimicrobial activity against C. neoformans in words [10]: weakly active
6-Hydroxybudmunchiamine K [Compound 2],NC (NC = Not cytotoxic (up to the maximum dose tested of 4760 ng/mL)),6.5,6.0,6.0,220,5.8,160,-/- (- =Not Active),5.3,10.0,20.0,-/- (- =Not Active),3.4,7,-/- (- =Not Active),-/- (- =Not Active),antimicrobial activity against C. neoformans in words [10]: weakly active
"C[C@@H]1[C@H](O)[C@@H](C)/C=C/C=C/C=C/C=C/C=C/C=C/C=C/[C@H](O[C@@H]2O[C@H](C)[C@@H](O)[C@H](N)[C@@H]2O)C[C@@H]2O[C@](O)(C[C@@H](O)C[C@@H](O)[C@H](O)CC[C@@H](O)C[C@@H](O)CC(=O)O[C@H]1C)C[C@H](O)[C@H]2C(=O)O [Amphotericin B, amphotericin B, reference compound]",–,–,–,–,–,–,–,–,–,–,–,–,–,–,–,–,"IC50 ([10]; Cryptococcus neoformans, ATCC90113, read-out: C. neoformans IC50): 0.8 µg/mL; MIC ([10]; Cryptococcus neoformans, ATCC90113, read-out: C. neoformans MIC): 1.25 µg/mL; IC50 [12]: 0.32 µg/mL; IC90 [12]: 0.8 µg/mL; IC50 ([13]; Aspergillus fumigatus, ATCC90906, read-out: A. fumigatus IC50): 0.6 µg/mL; MIC ([13]; Aspergillus fumigatus, ATCC90906, read-out: A. fumigatus MIC): 1.25 µg/mL"
"C[C@@H]1CC[C@H]2[C@@H](C)C(=O)O[C@@H]3O[C@@]4(C)CC[C@@H]1[C@]32OO4 [Artemisinin, artemisinin, reference compound]",–,–,–,–,–,–,–,–,–,–,–,–,–,–,–,–,IC50 ([1]; read-out: VERO cells IC50): > 4.76 µg/mL; IC50 [5]: 0.006 µg/mL; IC50 [7]: 0.01 µg/mL
"CCN(CC)CCCC(C)Nc1ccnc2cc(Cl)ccc12 (stereo not drawn) [Chloroquine, chloroquine, reference compound]",–,–,–,–,–,–,–,–,–,–,–,–,–,–,–,–,IC50 ([1]; read-out: VERO cells IC50): > 4.76 µg/mL; IC50 [5]: 0.135 µg/mL; IC50 [7]: 0.015 µg/mL
"O=C(O)c1cn(C2CC2)c2cc(N3CCNCC3)c(F)cc2c1=O [Ciprofloxacin, ciprofloxacin, reference compound]",–,–,–,–,–,–,–,–,–,–,–,–,–,–,–,–,"IC50 ([8]; Staphylococcus aureus, ATCC43300, read-out: MRS IC50): 0.09 µg/mL; MIC ([8]; Staphylococcus aureus, ATCC43300, read-out: MRS MIC): 0.5 µg/mL; IC50 ([11]; Escherichia coli, ATCC35218, read-out: E. coli IC50): 4 ng/mL; IC50 ([14]; Mycobacterium intracellulare, ATCC23068, read-out: M. intracellulare IC50): 0.5 µg/mL; MIC ([14]; Mycobacterium intracellulare, ATCC23068, read-out: M. intracellulare MIC): 1 µg/mL"
"CCCCCCCCCCCCCCCC1CC(=O)NCCCN(C)CCCCN(C)CCCN1 (stereo not drawn) [Compound 3, 5-Normethylbudmunchiamine K]",3000 ng/mL,4.8,2.3,2.0,210,2.0,140,6.5 µg/mL,2.5,1.0,2.5,6.5 µg/mL,0.8,1.3,-/- (- =Not Active),4.0 µg/mL,MRS MIC ([8]; second value of IC50/MIC): 10.0 µg/mL; E. coli MIC ([11]; second value of IC50/MIC): 10.0 µg/mL; antileishmanial activity compared with pentamidine ([12]; in words): more potent than pentamidine; M. intracellulare MIC ([14]; second value of IC50/MIC): 20.0 µg/mL
"COc1cccc2c1C(=O)c1c(O)c3c(c(O)c1C2=O)C[C@@](O)(C(=O)CO)C[C@@H]3O[C@H]1C[C@H](N)[C@H](O)[C@H](C)O1 [Doxorubicin, reference compound]",–,–,–,–,–,–,–,–,–,–,–,–,–,–,–,–,"IC50 ([1]; 48 h, read-out: VERO IC50): > 5 µg/mL; IC50 ([2]; Homo sapiens, SK-OV-3, 48 h, read-out: SK-OV-3 IC50): 0.9 µg/mL; IC50 ([3]; Homo sapiens, 48 h, read-out: KB IC50): 0.9 µg/mL; IC50 ([4]; Homo sapiens, BT-549, 48 h, read-out: BT-549 IC50): 0.9 µg/mL; IC50 ([6]; Homo sapiens, 48 h, read-out: SK-MEL IC50): 0.85 µg/mL"
"N=C(N)c1ccc(OCCCCCOc2ccc(C(=N)N)cc2)cc1 [Pentamidine, reference compound]",–,–,–,–,–,–,–,–,–,–,–,–,–,–,–,–,IC50 [12]: 2.1 µg/mL; IC90 [12]: 4 µg/mL
